Molecules are shown by their SMILES.

The target in assay [1] is Delta-type opioid receptor (Homo sapiens, UniProt P41143). Put plainly: Inhibition of [125I]deltorphin binding to human delta opioid receptor from membranes of HEK293 cells. The format is cell membranes. The gist of the method: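 Displacement of [125I]-Deltorphin from membranes of HEK293 cells overexpressing human delta opioid receptor, read by classical filter binding. IC50 came from full dose–response curves on purified material, in single determinations.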

Assay [2] concerns the target T1, Kappa-type opioid receptor (Homo sapiens, UniProt P41145). Put plainly: Inhibition of [125I]-(D-Pro10)-Dynorphin A binding to human kappa opioid receptor from membranes of HEK293 cells. The format is cell membranes. In short, it runs like this: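 Classical filter binding on membranes from HEK293 cells overexpressing human kappa opioid receptor, measuring displacement of [125I]-(D-Pro10)-Dynorphin A. Purified compounds were run as full dose–response curves and reported as mean IC50 ± SEM. Crude or partially purified mixtures were screened at a single concentration for percent inhibition of radioligand binding.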

The target in another assay is Mu-type opioid receptor (Homo sapiens, UniProt P35372). Put plainly: Inhibition of [125I]Enkephalin binding to human mu opioid receptor from membranes of HEK293 cells. It counts as cell membranes. The gist of the method: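 Filter binding on membranes of HEK293 cells overexpressing human mu opioid receptor, measuring displacement of [125I]-Enkephalin. IC50 came from full dose–response curves on purified material, in single determinations.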

The target of assay [3] is T1, Kappa-type opioid receptor. Put plainly: Effective dose for agonistic activity towards human kappa opioid receptor from membranes of HEK293 cells was determined by radiolabeled [35S]GTP-gamma-S, assay. The format is functional, cell membranes. On the technique in general: Binding of GTPγS marks nucleotide exchange on a G protein.
Assay [4] deals with T1, Kappa-type opioid receptor. Put plainly: Inhibitory concentration against [125I]-(D-Pro10)-Dynorphin A binding to human kappa opioid receptor from membranes of HEK293 cells. It counts as cell membranes. The following applies: concentration not given here. The gist of the method:
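Filter binding on membranes from HEK293 cells overexpressing the human kappa opioid receptor. Displacement of [125I]-(D-Pro10)-Dynorphin A was measured, with full dose–response curves on purified material. IC50 is the mean of determinations, quoted with SEM.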

Delta-type opioid receptor, sequence (P41143 whole entry): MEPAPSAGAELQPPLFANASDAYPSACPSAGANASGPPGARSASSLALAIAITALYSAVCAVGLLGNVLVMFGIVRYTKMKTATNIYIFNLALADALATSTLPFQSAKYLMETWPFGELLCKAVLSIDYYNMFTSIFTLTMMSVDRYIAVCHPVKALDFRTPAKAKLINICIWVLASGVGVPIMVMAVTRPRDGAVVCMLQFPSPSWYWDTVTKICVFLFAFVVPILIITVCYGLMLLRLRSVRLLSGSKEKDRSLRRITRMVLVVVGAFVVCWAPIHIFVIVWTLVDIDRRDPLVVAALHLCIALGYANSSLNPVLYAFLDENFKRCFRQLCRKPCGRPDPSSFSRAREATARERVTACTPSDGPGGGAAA
T1 sequence (P41145 whole entry): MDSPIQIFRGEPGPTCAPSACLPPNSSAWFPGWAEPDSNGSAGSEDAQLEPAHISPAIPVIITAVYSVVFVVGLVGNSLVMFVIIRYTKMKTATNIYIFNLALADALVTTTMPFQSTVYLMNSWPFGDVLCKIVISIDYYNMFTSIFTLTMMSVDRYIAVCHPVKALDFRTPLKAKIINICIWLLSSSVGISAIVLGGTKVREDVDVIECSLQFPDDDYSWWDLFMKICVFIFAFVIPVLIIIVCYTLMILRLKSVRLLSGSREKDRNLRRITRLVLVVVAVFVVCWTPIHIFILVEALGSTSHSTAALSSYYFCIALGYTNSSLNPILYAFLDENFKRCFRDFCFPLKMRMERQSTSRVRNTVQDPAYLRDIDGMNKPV
Mu-type opioid receptor, sequence (P35372 whole entry): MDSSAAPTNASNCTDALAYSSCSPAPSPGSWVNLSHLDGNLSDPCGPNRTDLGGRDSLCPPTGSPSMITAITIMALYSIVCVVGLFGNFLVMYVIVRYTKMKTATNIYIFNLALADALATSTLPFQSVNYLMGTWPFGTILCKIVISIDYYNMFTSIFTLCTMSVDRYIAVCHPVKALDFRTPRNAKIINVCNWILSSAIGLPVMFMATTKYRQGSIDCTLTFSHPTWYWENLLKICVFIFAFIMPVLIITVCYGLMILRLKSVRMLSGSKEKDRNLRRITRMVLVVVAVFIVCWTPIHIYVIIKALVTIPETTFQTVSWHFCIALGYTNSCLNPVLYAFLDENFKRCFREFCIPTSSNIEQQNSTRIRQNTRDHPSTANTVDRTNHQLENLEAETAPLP

In general, IC50 refers to the concentration that gives 50% inhibition. Read a low IC50 as greater potency. Turning to `CC(=O)c1ccc(-c2cccn(C(CN3CCC(O)C3)c3ccccc3)c2=O)cc1` (stereo unspecified), the values for the IC50 (in assay [1]; in assay [2]; at Mu-type opioid receptor) were > 10 µM, 0.014 µM and 1.75 µM, respectively.
`O=c1c(-c2ccccc2)nccn1C(CN1CCCC1)c1ccccc1` (stereo unspecified) had a 50% inhibitory concentration (IC50) in assay [2] of 2.45 µM.
On to `CCN(CC)c1ccc(C(CN2CCCC2)n2cccc(-c3ccc(C(F)(F)F)cc3)c2=O)cc1` (stereo unspecified), for which the IC50 was > 10 µM in assay [1], 3.08 µM in assay [2] and > 10 µM at Mu-type opioid receptor.
`O=c1c(-c2ccccc2)ccnn1C(CN1CCCC1)c1ccccc1` (stereo unspecified) gave an IC50 in assay [2] of 0.55 µM. That is a sub-micromolar value.
Take `O=c1c(-c2ccc(F)cc2)cccn1C(CN1CCC(O)C1)c1ccccc1` (stereo unspecified): the IC50 in assay [1] was > 10 µM; in assay [2] it was 0.033 µM; on Mu-type opioid receptor, > 10 µM.
For the compound `COc1cccc(OC)c1-c1cccn(C(CN2CCC(O)C2)c2ccccc2)c1=O` (stereo unspecified), the IC50 in assay [1] was > 10 µM; in assay [2], 0.0098 µM; on Mu-type opioid receptor it was 3.91 µM.
In assay [3], `COc1ccc(F)cc1-c1cccn(C(CN2CCC(O)C2)c2ccccc2)c1=O` (stereo unspecified) had an ED50 of 0.032 µM. In addition, the half-inhibitory concentration (IC50) is 0.46 µM in assay [1], 0.0055 µM in assay [2] and > 10 µM on Mu-type opioid receptor.
As for `O=C(O)COc1cccc(C(CN2CCCC2)n2cccc(-c3ccc(C(F)(F)F)cc3)c2=O)c1` (stereo unspecified), the values for the IC50 (in assay [1]; in assay [2]; at Mu-type opioid receptor) were 5.6 µM, 0.42 µM and > 10 µM, respectively.
On the same counts, the results for `CC(=O)c1ccc(-c2cccn(C(CN3CCC(O)C3)c3ccccc3)c2=O)s1` (stereo unspecified) are > 10 µM, 0.038 µM and > 10 µM.
On the same counts, the results for `COc1ccc(OC)c(-c2cccn(C(CN3CCC(O)C3)c3ccccc3)c2=O)c1` (stereo unspecified) are > 10 µM, 0.0069 µM and 2.22 µM.
Regarding `COc1ccc(Cl)cc1-c1cccn(C(CN2CCC(O)C2)c2ccccc2)c1=O` (stereo unspecified), the IC50 in assay [1] was > 10 µM; in assay [2] it was 0.053 µM; at Mu-type opioid receptor it was 0.19 µM.
With `O=c1c(-c2ccc(C(F)(F)F)cc2)cccn1C(CN1CCOCC1)c1ccccc1` (stereo unspecified), the IC50 in assay [1] was > 10 µM; in assay [2], 0.7 µM; at Mu-type opioid receptor it was > 10 µM.
For the compound `O=c1c(-c2ccc(C(F)(F)F)cc2)cccn1C(Cn1ccnc1)c1ccccc1` (stereo unspecified), the IC50 in assay [2] is > 10 µM.
In assay [3], `O=c1c(-c2ccc(Cl)cc2Cl)cncn1C(CN1CCCC1)c1ccccc1` (stereo unspecified) returned an ED50 of 0.615 µM. The IC50 in assay [1] was > 10 µM; in assay [2], 0.041 µM; on Mu-type opioid receptor, 9.6 µM.
For `COc1ccccc1-c1cccn(C(CN2CCC(O)C2)c2ccccc2)c1=O` (stereo unspecified), the IC50 in assay [1] is > 10 µM; in assay [2] it was 0.094 µM.
As to `O=c1c(-c2ccccc2)cccn1C(CN1CCC(O)C1)c1ccccc1` (stereo in doubt; 20a), the half-maximal inhibitory concentration (IC50) in assay [1] is > 10 µM; in assay [2], 0.465 µM; on Mu-type opioid receptor, > 10 µM.
In the case of `O=c1c(-c2cccc(CO)c2)cccn1C(CN1CCC(O)C1)c1ccccc1` (stereo unspecified), the IC50 is > 10 µM in assay [1], 0.0096 µM in assay [2] and > 5 µM on Mu-type opioid receptor.
On the same counts, the results for `O=c1c(Nc2ccc(C(F)(F)F)cc2)cccn1C(CN1CCCC1)c1ccccc1` (stereo unspecified) are > 10 µM, 0.082 µM and 10 µM.
Turning to `Cc1ccc(Nc2cccn(C(CN3CCCC3)c3ccccc3)c2=O)cc1` (stereo unspecified), the IC50 in assay [1] is > 10 µM; in assay [2], 0.094 µM.
With `O=c1c(-c2ccc(C(F)(F)F)cc2)cccn1C(CN1C=CC=CC=N1)c1ccccc1` (stereo unspecified), the IC50 is > 10 µM in assay [1], 1.4 µM in assay [2] and > 10 µM at Mu-type opioid receptor.
With `O=c1c(-c2ccc(OC(F)(F)F)cc2)cccn1C(CN1CCC(O)C1)c1ccccc1` (stereo unspecified), the IC50 was > 10 µM in assay [1], 0.0076 µM in assay [2] and > 5 µM on Mu-type opioid receptor.
On the same counts, the results for `COc1ccc(C(CN2CCCC2)n2cccc(-c3ccc(C(F)(F)F)cc3)c2=O)cc1` (stereo unspecified) are > 10 µM, 0.32 µM and > 10 µM.
As for `O=c1c(-c2ccccc2)cccn1C(CN1CCC(O)C1)c1ccccc1` (stereo in doubt; 14f), the values for the IC50 (in assay [1] (hek293); in assay [2]; on Mu-type opioid receptor (hek293)) were > 10 µM, 0.47 µM and > 10 µM, respectively.
Regarding `O=Cc1ccccc1-c1cccn(C(CN2CCC(O)C2)c2ccccc2)c1=O` (stereo unspecified), the IC50 was > 10 µM in assay [1] and 0.013 µM in assay [2].
Regarding `Nc1cccc(-c2cccn(C(CN3CCC(O)C3)c3ccccc3)c2=O)c1` (stereo unspecified), the IC50 in assay [1] is > 10 µM; in assay [2], 0.025 µM; at Mu-type opioid receptor, 2.91 µM.
As for `O=c1c(-c2ccccc2)cncn1C(CN1CCCC1)c1ccccc1` (stereo unspecified), the IC50 in assay [2] was 1.76 µM.
With `O=c1c(Nc2ccccc2)cccn1C(CN1CCCC1)c1ccccc1` (stereo unspecified), the IC50 in assay [2] is > 1 µM.
Consider `Cc1cc(-c2cccn(C(CN3CCC(O)C3)c3ccccc3)c2=O)ccc1F` (stereo unspecified), for which the IC50 in assay [1] was > 10 µM; in assay [2], 0.0084 µM; on Mu-type opioid receptor, > 5 µM.
For `O=c1c(-c2cccc(OC(F)(F)F)c2)cccn1C(CN1CCC(O)C1)c1ccccc1` (stereo unspecified) the same measures were > 10 µM, 0.022 µM and > 5 µM.
On the same counts, the results for `O=c1c(-c2ccc(Cl)cc2Cl)cccn1C(CN1CCCC1)c1ccccc1` (stereo unspecified) are > 10 µM, 0.0023 µM and 2.1 µM.
As for `Cc1ccc(C(C)Nc2cccn(C(CN3CCCC3)c3ccccc3)c2=O)cc1` (stereo unspecified), the IC50 in assay [1] is > 10 µM; in assay [2], 0.33 µM; on Mu-type opioid receptor it was > 10 µM.
Broadly, the inhibition is how much of the control response was suppressed. A high value points to strong suppression. Turning to `O=C(O)c1cccc(-c2cccn(C(CN3CCC(O)C3)c3ccccc3)c2=O)c1` (stereo unspecified), in assay [4], the inhibition turned out to be 41%.
Consider `O=C1COc2ccc(C(CN3CCCC3)n3cccc(-c4ccc(C(F)(F)F)cc4)c3=O)cc2N1` (stereo unspecified), for which the IC50 in assay [1] is > 10 µM; in assay [2] it was 0.057 µM; at Mu-type opioid receptor, > 10 µM.

Source of the values: ChEMBL document CHEMBL1136656, “Synthesis and Biological activity of kappa opioid receptor agonists. Part 2: preparation of 3-aryl-2-pyridone analogues generated by solution- and solid-phase parallel synthesis methods” (Bioorg Med Chem Lett, 2003).
